Organism: Rattus norvegicus
Assay: Toxicity in rat assessed as effects on gastrointestinal mucosa
Assay type: organism-based, Intestinal mucosa
Conditions: in vivo

With `C/C(=N\OCC(=O)OCCN(C)C)c1ccc(Cl)cc1` [CLOXIMATE] the Activity was “Non-toxic”.

Test system: not listed separately
Assay: Toxicity in ip dosed mouse
Assay type: organism-based
Conditions: in vivo
Method in brief: (§1)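 Mice; LD50 derived by Horn's method. Amine compounds were tested as hydrochloride salts, with one exception given as the free base.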

Work on `C/C(=N\OCC(=O)OCCN(C)C)c1ccc(Cl)cc1` [CLOXIMATE] yielded an LD50 greater than 320 mg/kg.

Test system: Mus musculus
Assay: Neurotoxicity in po dosed mouse
Assay type: toxicity, organism-based
Conditions: in vivo
Method in brief: (§2)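 Mice were assessed by a modified Irwin observational method.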

With `C/C(=N\OCC(=O)OCCN(C)C)c1ccc(Cl)cc1` [CLOXIMATE] the ED50 was greater than 1000 mg/kg.

Test system: Rattus norvegicus
Assay: Antiinflammatory activity in rat assessed as inhibition of carrageenan-induced paw edema at 50 mg/kg, po administered 1 hr prior challenge measured 3 hrs post challenge
Assay type: functional
Conditions: not given
Method in brief: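 Rats of 180-220 g, four per group, were given 50 mg/kg orally in 1% tragacanth vehicle 1 h before intraplantar injection of 0.05 mL of 1% carrageenan. Hind-paw edema was measured 3 h after injection and reported as percent inhibition (Winter method).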

First: C/C(=N\OCC(=O)O)c1ccc([N+](=O)[O-])cc1
Second: C/C(=N\OCC(=O)O)c1ccc(N)cc1
The inhibition in vivo at 50 mg/kg of the first is lower: less than 20% for the first, 20% for the second.

`C/C(=N\OCC(=O)O)c1ccc(F)c(N)c1` and `C/C(=N\OCC(=O)O)c1ccc(Cl)c(C)c1` are the same in inhibition in vivo at 50 mg/kg: 20% for the first, 20% for the second.

`C/C(=N\OCC(=O)O)c1ccc(S(C)(=O)=O)cc1` and `C/C(=N\OCC(=O)O)c1ccc(C)cc1` are the same in inhibition in vivo at 50 mg/kg: 20% for the first, 20% for the second.

`CC(=O)Nc1ccc(/C(C)=N/OCC(=O)O)cc1` and `C/C(=N\OCC(=O)O)c1ccc(O)cc1` cannot be ordered by inhibition in vivo at 50 mg/kg: less than 20% for the first, less than 20% for the second.

`O=C(O)CON=C1CCCCC1` and `C/C(=N\OCC(=O)O)c1ccc(CC2CCCCC2)cc1` cannot be ordered by inhibition in vivo at 50 mg/kg: less than 20% for the first, less than 20% for the second.

`CC/C(=N\OCC(=O)O)c1ccc(Cl)cc1` and `CCCCC/C(=N\OCC(=O)O)c1ccc(Cl)cc1` cannot be ordered by inhibition in vivo at 50 mg/kg: less than 20% for the first, less than 20% for the second.

`C/C(=N/OCC(=O)O)c1ccc(Cl)s1` and `C/C(=N/OCCO)c1ccc(Cl)s1` cannot be ordered by inhibition in vivo at 50 mg/kg: less than 20% for the first, less than 20% for the second.

`C/C(=N\OCC(=O)O)c1ccccc1C(=O)O` and `C/C(=N\OCC(=O)O)c1ccccc1O` cannot be ordered by inhibition in vivo at 50 mg/kg: less than 20% for the first, less than 20% for the second.

`CSc1ccc(/C(C)=N/OCC(=O)O)cc1` and `COc1ccc(/C(C)=N/OCC(=O)O)cc1` cannot be ordered by inhibition in vivo at 50 mg/kg: less than 20% for the first, less than 20% for the second.

`CN(C)c1ccc(/C=N/OCC(=O)O)cc1` and `C/C(=N\OCC(=O)O)c1ccc(N(C)C)cc1` cannot be ordered by inhibition in vivo at 50 mg/kg: less than 20% for the first, less than 20% for the second.

Going from `O=C(O)CO/N=C/c1cccc2ccccc12` to `C/C(=N\OCC(=O)O)c1cccc2ccccc12`, the inhibition in vivo at 50 mg/kg rises from less than 20% to 20%.

`O=C(O)CO/N=C/c1ccccc1Cl` and `C/C(=N\OCC(=O)O)c1ccccc1Cl` cannot be ordered by inhibition in vivo at 50 mg/kg: less than 20% for the first, less than 20% for the second.

`C/C(=N\OCC(C)O)c1ccc(Cl)cc1` (configuration not stated) and `C/C(=N\OCCCCO)c1ccc(Cl)cc1` cannot be ordered by inhibition in vivo at 50 mg/kg: less than 20% for the first, less than 20% for the second.

`OCCO/N=C\c1ccc(Cl)cc1` and `O=C(O)CO/N=C/c1ccc([N+](=O)[O-])cc1` cannot be ordered by inhibition in vivo at 50 mg/kg: less than 20% for the first, less than 20% for the second.

`C/C(=N\OCC(N)=O)c1ccccc1` and `C/C(=N\OCC(=O)O)c1ccccc1` cannot be ordered by inhibition in vivo at 50 mg/kg: less than 20% for the first, less than 20% for the second.

`C/C(=N\NCC(=O)O)c1ccc(C2CCCCC2)c(Cl)c1` and `C/C(=N\OCC(=O)O)c1ccc(C2CCCCC2)c(Cl)c1` cannot be ordered by inhibition in vivo at 50 mg/kg: less than 20% for the first, less than 20% for the second.

`C/C(=N\OCC(=O)O)c1ccc(C(C)(C)C)cc1` and `C/C(=N\OCC(=O)O)c1ccc(C#N)cc1` cannot be ordered by inhibition in vivo at 50 mg/kg: less than 20% for the first, less than 20% for the second.

Going from `O=C(O)CO/N=C1\CCc2cc(Cl)ccc21` to `C/C(=N\OCC(=O)O)c1cccc(Cl)c1`, the inhibition in vivo at 50 mg/kg rises from less than 20% to 20%.

First: CC(C)=NOCC(=O)O
Second: C/C(=N\OCC(=O)O)c1ccc(C2CC2)cc1
The inhibition in vivo at 50 mg/kg of the first is higher: 20% for the first, less than 20% for the second.

`C/C(=C\CCC(=O)O)c1ccc(Cl)cc1` and `O=C(O)C#Cc1ccc(Cl)cc1` cannot be ordered by inhibition in vivo at 50 mg/kg: less than 20% for the first, less than 20% for the second.

`C/C(=N\OCC(=O)OCCN(C)C)c1ccc(F)cc1` and `C/C(=N\OCC(N)=O)c1ccc(F)cc1` are the same in inhibition in vivo at 50 mg/kg: 20% for the first, 20% for the second.

`C/C(=N\OCC(=O)O)c1c[nH]c2ccccc12` and `O=C(O)CO/N=C\c1ccc(Cl)s1` cannot be ordered by inhibition in vivo at 50 mg/kg: less than 20% for the first, less than 20% for the second.

Test system: not listed separately
Assay: Toxicity in po dosed mouse
Assay type: organism-based
Conditions: in vivo
Method in brief: as §1

Molecule `C/C(=N\OCC(=O)OCCN(C)C)c1ccc(Cl)cc1` [CLOXIMATE] has an LD50 greater than 1000 mg/kg.

Test system: Rattus norvegicus
Assay: Antiinflammatory activity in po dosed rat assessed as inhibition of carrageenan-induced paw edema compound administered 1 hr prior challenge measured 3 hrs post challenge
Assay type: functional
Conditions: not given
Method in brief: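 Rats of 180-220 g received oral doses in a series, in 1% tragacanth vehicle, 1 h before intraplantar injection of 0.05 mL of 1% carrageenan. Paw edema was measured at 3 h. ED50 (mg/kg) was derived graphically from the dose-inhibition curve, with 95% confidence limits by Finney's method for some compounds. Amines were tested as hydrochlorides.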

Compared with `C/C(=N\OCC(=O)O)c1ccc(Cl)cc1Cl`, `C/C(=N\OCC(=O)O)c1ccc(Cl)c(Cl)c1` is 1.8-fold lower in ED50: 120 mg/kg for the first, 65 mg/kg for the second.

Going from `CCCCC1C(=O)N(c2ccccc2)N(c2ccccc2)C1=O` [PHENYLBUTAZONE] to `CCCOC(=O)CO/N=C(\C)c1ccc(Cl)cc1`, the ED50 falls from 34 mg/kg to 14 mg/kg (2.4-fold).

Going from `C/C(=N\OC(C)C(=O)O)c1ccc(Cl)cc1` (configuration not stated) to `C/C(=N\OCC(=O)O)c1ccc(Cl)cc1`, the ED50 falls from 55 mg/kg to 28 mg/kg (2-fold).

Compared with `C/C(=C\CC(=O)O)c1ccc(Cl)cc1`, `C/C(=N\NCC(=O)O)c1ccc(Cl)cc1` is 3.2-fold lower in ED50: 70 mg/kg for the first, 22 mg/kg for the second.

Going from `OCCO/N=C/c1ccc(Cl)cc1` to `O=C(O)CO/N=C/c1ccc(Cl)cc1`, the ED50 falls from 90 mg/kg to 45 mg/kg (2-fold).

Compared with `C/C(=N\OCC(N)=O)c1ccc(Br)cc1`, `C/C(=N\OCC(=O)O)c1ccc(Br)cc1` is 2.3-fold lower in ED50: 62 mg/kg for the first, 27 mg/kg for the second.

`C/C(=N\OCC(=O)OCCNC1CCCCC1)c1ccc(Cl)cc1.Cl` and `CNCCOC(=O)CO/N=C(\C)c1ccc(Cl)cc1.Cl` are the same in ED50: 26 mg/kg for the first, 26 mg/kg for the second.

`C/C(=N\OCCCC(=O)O)c1ccc(Cl)cc1` and `C/C(=N\OCCC(=O)O)c1ccc(Cl)cc1` are within 1.5-fold of each other in ED50: 58 mg/kg for the first, 80 mg/kg for the second.

Going from `C/C(=N\OCC(=O)OC(C)C)c1ccc(Cl)cc1` to `COC(=O)CO/N=C(\C)c1ccc(Cl)cc1`, the ED50 falls from 50 mg/kg to 24 mg/kg (2.1-fold).

Going from `C/C(=N\OCC(N)=O)c1ccc(Cl)cc1` to `CNC(=O)CO/N=C(\C)c1ccc(Cl)cc1`, the ED50 rises from 24 mg/kg to 70 mg/kg (2.9-fold).

`C/C(=N\OC(C)(C)C(=O)O)c1ccc(Cl)cc1` and `C/C(=N\OCCOC(=O)C(C)(C)C)c1ccc(Cl)cc1` are within 1.5-fold of each other in ED50: 42 mg/kg for the first, 38 mg/kg for the second.

`C/C(=N\OCC(=O)OCCN(C)C)c1ccc(Br)cc1` and `C/C(=N\OCC(=O)OCCN(C)C)c1ccc(Cl)cc1` [CLOXIMATE] are within 1.5-fold of each other in ED50: 47 mg/kg for the first, 34 mg/kg for the second.

`CC(=O)OCCO/N=C(\C)c1ccc(Cl)cc1` and `COC(=O)OCCO/N=C(\C)c1ccc(Cl)cc1` are within 1.5-fold of each other in ED50: 43 mg/kg for the first, 33 mg/kg for the second.

Compared with `C/C(=N\OCC(=O)N(C)C)c1ccc(Cl)cc1`, `CCOC(=O)CO/N=C(\C)c1ccc(Cl)cc1` is 3.8-fold lower in ED50: 120 mg/kg for the first, 32 mg/kg for the second.

`C/C(=N\OCC(=O)OCCN1CCN(C)CC1)c1ccc(Cl)cc1.Cl` and `C/C(=N\OCC(=O)OCCN1CCOCC1)c1ccc(Cl)cc1.Cl` are within 1.5-fold of each other in ED50: 54 mg/kg for the first, 44 mg/kg for the second.

First: C/C(=N\OCC(=O)OCC(C)(C)N(C)C)c1ccc(Cl)cc1.Cl
Second: C/C(=N\OCC(=O)OCCCCCCN(C)C)c1ccc(Cl)cc1
The ED50 of the first is 2.4-fold lower: 27 mg/kg for the first, 66 mg/kg for the second.

`C/C(=N\OCC(=O)O)c1ccc(F)cc1` and `C/C(=N\OCC(=O)O)c1ccc(C(F)(F)F)cc1` are within 1.5-fold of each other in ED50: 85 mg/kg for the first, 120 mg/kg for the second.

`C/C(=N\OCC(=O)OCCN(C)C)c1ccc(Cl)c(Cl)c1` and `C/C(=N\OCC(N)=O)c1ccc(Cl)c(Cl)c1` are within 1.5-fold of each other in ED50: 80 mg/kg for the first, 55 mg/kg for the second.

Going from `C/C(=N\OCCCCCC(=O)O)c1ccc(Cl)cc1` to `C/C(=N\OCCO)c1ccc(Cl)cc1`, the ED50 falls from 92 mg/kg to 29 mg/kg (3.2-fold).

Going from `O=C(O)CN/N=C/c1ccc(Cl)cc1` to `O=C(O)CO/N=C/c1ccc(Br)cc1`, the ED50 rises from 25 mg/kg to 46 mg/kg (1.8-fold).

Compared with `COC(=O)CO/N=C(\C)c1ccc(Br)cc1`, `C/C(=N\OCC(=O)O)c1ccc(Cl)s1` is 2.4-fold higher in ED50: 14 mg/kg for the first, 34 mg/kg for the second.

First: CC(C)Cc1ccc(CC(=O)O)cc1 [IBUFENAC]
Second: CC(C)Cc1ccc(C(C)C(=O)O)cc1 (configuration not stated) [IBUPROFEN]
The ED50 of the first is 3.9-fold higher: 98 mg/kg for the first, 25 mg/kg for the second.

In the case of `C/C(=N\OCCO)c1ccc(Cl)s1`, the ED50 is reported as 60 mg/kg.

Organism: Canis familiaris
Assay: Toxicity in dog assessed as effect on emptying rate of stomach
Assay type: organism-based, Canis lupus familiaris
Conditions: in vivo

For `C/C(=N\OCC(=O)OCCN(C)C)c1ccc(Cl)cc1` [CLOXIMATE], the Activity was “Non-toxic”.

Test system: Mus musculus
Assay: Neurotoxicity in ip dosed mouse
Assay type: toxicity, organism-based
Conditions: in vivo
Method in brief: as §2

With `C/C(=N\OCC(=O)OCCN(C)C)c1ccc(Cl)cc1` [CLOXIMATE] the ED50 was greater than 320 mg/kg.

Organism: Rattus norvegicus
Assay: Toxicity in rat assessed as effect on emptying rate of stomach
Assay type: organism-based
Conditions: in vivo

For `C/C(=N\OCC(=O)OCCN(C)C)c1ccc(Cl)cc1` [CLOXIMATE], the Activity was “Non-toxic”.

Organism: Canis familiaris
Assay: Toxicity in dog assessed as effects on gastrointestinal mucosa
Assay type: organism-based, Canis lupus familiaris, Intestinal mucosa
Conditions: in vivo

With `C/C(=N\OCC(=O)OCCN(C)C)c1ccc(Cl)cc1` [CLOXIMATE] the Activity was “Non-toxic”.
